Here are results for one molecule from ChEMBL document CHEMBL1125259, “Lipophilic glycosyl phosphotriester derivatives of AZT: synthesis, NMR transmembrane transport study, and antiviral activity” (1991).

In experiment [1] the target is Human immunodeficiency virus type 1 reverse transcriptase (Human immunodeficiency virus 1) (UniProt Q72547). Kind of experiment: Compounds were evaluated for anti-RT activity by MTT dose and %protection was reported at 7 days of culture. In kind it is functional. The method in brief:
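HIV-1 was preincubated with compound at 25 µM for 60 min at 37 °C, pelleted, and added to CEM-C113 cells (1×10^5 cells/mL) for 60 min at 37 °C. Medium was then replaced without compound. At days 7 and 9, viability was read by MTT assay on 100 µL of cell suspension.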

For experiment [2] the target is unchanged. Kind of experiment: Compound ability to inhibit the production of HIV reverse transcriptase (RT) in preinfected PBL (peripheral blood lymphocytes) at 10 days at a concentration 5 uM. In kind it is functional. The method in brief:
(§1)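 PBL were infected with HIV-1 for 1 h at 37 °C, washed twice, and resuspended in complete medium with 10% interleukin-2 and anti-human α-interferon (1000 units/mL). Cells were plated at 1×10^6 cells/well with or without compound. At each time point, 50 µL supernatant was taken for RT assay ([³H]dTTP incorporation, cpm).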

The target is the same in experiment [3]. The experiment in a line: Compound ability to inhibit the production of HIV reverse transcriptase (RT) in preinfected PBL (peripheral blood lymphocytes) at 14 days at a concentration 1 uM. Format: functional. The method in brief:
as §1

For experiment [4] the target is unchanged. The experiment in a line: Compound ability to inhibit the production of HIV reverse transcriptase (RT) in culture supernatant of CEM-CL13 on at 26 days at a concentration 1 uM. Format: functional. The method in brief: (§2)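 CEM-C113 cells in RPMI 1640 with 5% heat-inactivated FCS and polybrene (2 µg/mL) were plated at 1×10^5 cells/mL with compound in PBS, in triplicate, and infected with HIV-1 LAV-Bru. From day 7, every 3–4 days, fresh medium with or without drug was added and 50 µL supernatant was taken for RT microassay. The RT microassay used poly(rA)-oligo(dT) and (methyl-³H)dTTP for 1 h at 37 °C, with TCA precipitation, read as cpm/50 µL.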

Experiment [5] concerns CCRF-CEM. Kind of experiment: Concentration required to reduce the viability of uninfected cells (CEM-CL13) by 50% on day 22. In kind it is functional. Conditions: Homo sapiens, 528 h, read-out: CD50 (the source's name). The method in brief: (§3)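 CEM-C113 cells (1×10^5 cells/mL) were infected with HIV-1 LAV-Bru or mock-infected, with compound dilutions in triplicate, for at least 7 days. Medium with or without drug was renewed every 3–4 days for longer runs. MTT absorbance was read at 540 nm. CD50 = 50% reduction of mock-infected absorbance; ED50 = dose giving 50% protection from CPE. Values are averages of at least two experiments.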

Experiment [6] has as its target Human immunodeficiency virus type 1 reverse transcriptase (Human immunodeficiency virus 1) (UniProt Q72547). Kind of experiment: Compound ability to inhibit the production of HIV reverse transcriptase (RT) in culture supernatant of monocytic U937 on at 7 days at a concentration 0.2 uM. Format: functional. The method in brief:
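HIV-1 LAV-Bru-infected U937 cultures run in complete RPMI 1640 (5% FCS, polybrene 2 µg/mL) at 37 °C with compound in triplicate. Culture supernatant (50 µL) sampled from day 7 for RT microassay: poly(rA)-oligo(dT), (methyl-3H)dTTP, Mg2+, pH 7.8, 1 h at 37 °C, TCA precipitation onto filters. Read as cpm/50 µL; % inhibition = 100 − 100 × treated/virus-control cpm.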

Experiment [7] has the same target. Conditions: at 25 µM.
Experiment [8] has the same target. The conditions noted are these: at 25 µM. This is another data set of the same source.
The target is the same in experiment [9]. The experiment in a line: Compound ability to inhibit the production of HIV reverse transcriptase (RT) in culture supernatant of monocytic U937 on at 7 days at a concentration 5 uM. Format: functional. The method in brief: (§4)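 HIV-1-infected monocytic U937 cultures were kept up to 14 days with compound. Supernatant RT activity was measured as for CEM-C113, as [³H] cpm/50 µL. % inhibition = 100 − 100 × (cpm of treated samples / cpm of control virus).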

Experiment [10] shares this target. The experiment in a line: Compound ability to inhibit the production of HIV reverse transcriptase (RT) in culture supernatant of CEM-CL13 on at 15 days at a concentration 5 uM. In kind it is functional. The method in brief: as §2
Experiment [11] shares this target. The experiment in a line: Compound ability to inhibit the production of HIV reverse transcriptase (RT) in preinfected PBL (peripheral blood lymphocytes) at 7 days at a concentration 1 uM. In kind it is functional. The method in brief:
as §1

The target is the same in experiment [12]. Kind of experiment: Percent inhibition evaluated for anti-RT activity at 9 days of culture. Also on record: concentration or dose not given beside the values. Format: functional. The conditions noted are these: concentration not given here. The method in brief:
(§5)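 HIV-1 (12 500 CCID50) was preincubated with compound at 25 µM final for 60 min at 37 °C, pelleted by ultracentrifugation and resuspended. RT was measured at once with poly(rA)-oligo(dT) and ³H-dTTP (1 h, 37 °C, cpm). Treated virus was then put on CEM-C113 cells for 60 min and replaced with compound-free medium. Supernatant RT was read at days 7 and 9.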

For experiment [13] the target is unchanged. Kind of experiment: Compound ability to inhibit the production of HIV reverse transcriptase (RT) in preinfected PBL (peripheral blood lymphocytes) at 21 days at a concentration 1 uM. In kind it is functional. The method in brief:
as §1

Experiment [14] has the same target. Kind of experiment: Compound ability to inhibit the production of HIV reverse transcriptase (RT) in culture supernatant of monocytic U937 on at 11 days at a concentration 5 uM. In kind it is functional. The method in brief: as §4
For experiment [15] the target is unchanged. Kind of experiment: Percent inhibition evaluated for anti-RT activity at 7 days of culture. In kind it is functional. Also on record: concentration or dose not given beside the values. The conditions noted are these: concentration not given here. The method in brief: as §5
For experiment [16] the target is unchanged. Kind of experiment: Percent inhibition measured as the production of HIV reverse transcriptase (RT) in culture supernatant of monocytic U937 on at 14 days at a concentration 1 uM. In kind it is functional. The method in brief: (§6)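 U937 cells in RPMI 1640 with 5% heat-inactivated FCS, penicillin, streptomycin and polybrene (2 μg/mL), 37 °C, 5% CO2. Infected with HIV-1 LAV-Bru; compounds diluted in PBS. 50 μL supernatant aliquots were assayed for RT: 1 h, 37 °C, pH 7.8, Mg2+, poly(rA)-oligo(dT), [3H]dTTP, TCA-pyrophosphate stop, filter counting. % inhibition = 100 − 100 × (treated cpm / virus-control cpm).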

The target is the same in experiment [17]. Kind of experiment: Percent inhibition measured as the production of HIV reverse transcriptase (RT) in culture supernatant of monocytic U937 on at 11 days at a concentration 0.2 uM. Format: functional. The method in brief: as §4
The target is the same in experiment [18]. Kind of experiment: Compounds were evaluated for anti-RT activity at 7 days of culture. Format: functional. The method in brief:
as §5

Experiment [19] concerns CCRF-CEM. The experiment in a line: Concentration that reduced by 50% the HIV induced CPE (cytopathic effect) on day 22. Format: functional. The conditions noted are these: Homo sapiens, 528 h, read-out: ED50 (the source's name). The method in brief: as §3
The target in experiment [20] is Human immunodeficiency virus type 1 reverse transcriptase (Human immunodeficiency virus 1) (UniProt Q72547). The experiment in a line: Compound ability to inhibit the production of HIV reverse transcriptase (RT) in culture supernatant of CEM-CL13 on at 26 days at a concentration 5 uM. In kind it is functional. The method in brief: as §2
Experiment [21] has the same target. The experiment in a line: Compound ability to inhibit the production of HIV reverse transcriptase (RT) in culture supernatant of CEM-CL13 on at 22 days at a concentration 5 uM. In kind it is functional. The method in brief: as §2
Experiment [22] shares this target. The experiment in a line: Percent inhibition measured as the production of HIV reverse transcriptase (RT) in culture supernatant of monocytic U937 on at 14 days at a concentration 5 uM. Format: functional. The method in brief:
as §6

In general, inhibition refers to the percentage by which the read-out fell short of the control. In experiment [1], `Cc1cn([C@H]2C[C@H](N=[N+]=[N-])[C@@H](CO)O2)c(=O)[nH]c1=O` [ZIDOVUDINE] gave a Protection of 100%. Besides, the Activity (c.p.m. 50ul-1) in experiment [2] turned out to be 984; in experiment [3], 2020; in experiment [4], 12000; in [6], 23000; in experiment [9] it was 35000; in experiment [10], 500. Further, the Activity (c.p.m. 50ul-1) in experiment [11] came to 972; in experiment [13], 44400; in experiment [14], 118000; in experiment [18] it was 5000; in experiment [20] it was 1300; in experiment [21], 500. The CC50 in the experiment on CCRF-CEM [5] worked out at 22 µM. Besides, the inhibition in experiment [7] stood at 96%; in experiment [8], 25%; in experiment [12] it was 76%; in [15], 92%; in experiment [16] it was 0%; in experiment [17], 0%. In addition, the inhibition in experiment [22] came to 0%. Besides, the EC50 with CCRF-CEM [19] was 450 nM.
